This passage reports SER and Partition coefficient results from ChEMBL document CHEMBL1122141, “Potential radiosensitizing agents. 4. 2-Nitroimidazole nucleosides” (J Med Chem, 1982).

Data set [1] relates to V79. Nature of the data set: In vitro radiosensitizing activity against V-79 hypoxic cells was determined in the presence of the sensitizer under nitrogen at a concentration of 1.0 mM. The data set is classed as functional, Cricetulus griseus. An outline of the steps:
(§1)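 Asynchronous monolayer V-79 Chinese hamster cells from exponential cultures, plated in dishes and made hypoxic by purging sealed containers with 95% nitrogen/5% CO2. Drug exposure was 1 h at 37 °C under hypoxia, followed by cobalt-60 irradiation (~240 rad/min, 400–2700 rad). Colonies were grown 6 days at 37 °C, then fixed in ethanol, stained with methylene blue and counted. SER = D0 of hypoxic controls / D0 of drug-treated hypoxic cells.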

Data set [2] can be described thus: Partition coefficient of the compound. The data set is classed as ADME. As to conditions: octanol/water.
Data set [3] has as its system V79. Nature of the data set: In vitro radiosensitizing activity against V-79 hypoxic cells was determined in the presence of the sensitizer under nitrogen at a concentration of 0.25 mM. It counts as functional, Cricetulus griseus. A digest of the protocol:
as §1

Data set [4] relates to V79. Nature of the data set: In vitro radiosensitizing activity against V-79 hypoxic cells was determined in the presence of the sensitizer under nitrogen at a concentration of 0.5 mM. It counts as functional, Cricetulus griseus. A digest of the protocol: as §1
For data set [5], the system named is V79. The data set is described as follows: In vitro radiosensitizing activity against V-79 Hypoxic cells was determined in the presence of the sensitizer under nitrogen at a concentration of 0.1 mM. It counts as functional, Cricetulus griseus. An outline of the steps: as §1
Data set [6] concerns V79. Nature of the data set: In vitro radiosensitizing activity against V-79 hypoxic cells was determined in the presence of the sensitizer under nitrogen at a concentration of 0.05 mM. It counts as functional, Cricetulus griseus. A digest of the protocol: as §1

Regarding `O=C(OC[C@H]1O[C@@H](n2ccnc2[N+](=O)[O-])[C@H](OC(=O)c2ccccc2)[C@@H]1OC(=O)c1ccccc1)c1ccccc1`, the SER in the data set with V79 [1] (in the assay text read “0.01 mM” for “1.0 mM”) is recorded as 1. Besides, the Partition coefficient in data set [2] is 15.66.
As to `O=[N+]([O-])c1nccn1C1SC(CO)C(O)C(O)C1O` (stereo not drawn), the SER was 1.2 in the data set on V79 [3], 1.7 in the data set on V79 [1] and 1.4 with V79 [4]. This compound returned a Partition coefficient in data set [2] of 0.22.
In the case of `O=[N+]([O-])c1nccn1C1OC(CO)C(O)C(O)C1O` (stereo not drawn), the SER with V79 [1] was 1. In data set [2], this compound came in with a Partition coefficient of 0.04.
In the case of `CC(=O)OCC1OC(n2ccnc2[N+](=O)[O-])C(OC(C)=O)C(OC(C)=O)C1OC(C)=O` (stereo not drawn), the SER in the data set with V79 [5] worked out at 1.2. This compound also showed a Partition coefficient in data set [2] of 3.31.
`COC(=O)C1(n2ccnc2[N+](=O)[O-])CC(OC(C)=O)C(NC(C)=O)C(C(OC(C)=O)C(COC(C)=O)OC(C)=O)O1` (stereo not drawn): the SER in the data set with V79 [3] was 1.2; in the data set on V79 [1] it was 1.6; in the data set on V79 [4], 1.4. The compound further registered a Partition coefficient in data set [2] of 2.56.
As for `CC(=O)OCC1SC(n2ccnc2[N+](=O)[O-])C(OC(C)=O)C(OC(C)=O)C1OC(C)=O` (stereo not drawn), in data set [2], the Partition coefficient is on record as 4.22. Besides, the SER with V79 [6] was determined as 1.1.
For the compound `O=[N+]([O-])c1nccn1C1O[C@H](CO)[C@@H](O)[C@H]1O` (stereo partly drawn), the SER in the data set on V79 [4] is 1.4. The Partition coefficient in data set [2] is 0.07.
